# The list is not random: actives were taken first. Their share in the collection is about 4.6%.
# CHO parental Ca: counter-screen for OX1R antagonists: effect in parental CHO cells; parental CHO-K1, ATP-induced calcium, Fluo-8 fluorescence; inhibition, % at 5.6 µM; hit rate 0.63% among 330,000;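 active = inhibition above that plate's mean sample inhibition plus 3 SD, cut at about 26% in these data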;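 note: 0% = ATP-challenged DMSO wells and 100% = DMSO wells without ATP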
#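 Material – parental CHO cells · Reagent – ATP stimulus · Compound – single nominal dose of 5.6 µM per compound · Detection – Fluo-8 fluorescence · Read-out basis – percent inhibition of calcium signal · Controls – ATP-challenged DMSO wells low, unchallenged DMSO wells high · Repeats – no replicates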
# GPR7 antag: antagonists of human GPR7 (neuropeptides B/W receptor 1); inhibition, % at 4.4 µM; GPR7-expressing cells, fluorescence antagonist assay; AID 1861; P48145; hit rate 1.1% among 290,000; in the data active = inhibition above about 16%, passing the limit was not always enough;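 note: cells stimulated with the agonist NPW; 0% = agonist with vehicle and 100% = vehicle without agonist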
# Target sequence (P48145 whole entry, looked up): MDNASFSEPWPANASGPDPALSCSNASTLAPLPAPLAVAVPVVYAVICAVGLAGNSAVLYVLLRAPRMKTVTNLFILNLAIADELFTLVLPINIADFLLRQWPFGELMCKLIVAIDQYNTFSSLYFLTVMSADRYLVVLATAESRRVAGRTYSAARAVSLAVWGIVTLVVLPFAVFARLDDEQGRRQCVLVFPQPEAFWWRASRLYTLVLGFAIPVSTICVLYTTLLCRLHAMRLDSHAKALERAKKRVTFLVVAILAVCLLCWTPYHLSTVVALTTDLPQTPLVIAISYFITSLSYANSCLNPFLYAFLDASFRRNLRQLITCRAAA
# TAAR1 agonist: agonists of human TAAR1. Q96RJ0. CHO RD-HGA16 TAAR1, Fluo-8 calcium fluorescence; vehicle wells 0%, saturating PEA agonist 100%. AID 624467. activation, % at 3 µM. hit rate 0.99% among 360,000;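 active = activation above the mean activation of all test compounds in the run plus 3 SD, cut at about 38% in these data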
#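 test system = CHO RD-HGA16 cells carrying human TAAR1 plus Gα16 | schedule = 17-24 h seeding, 75 min 37 °C dye, 30 min RT | compound dosing = 3 µM single concentration | control set = DMSO and PEA EC100 | replicates = n 1 | signal = Fluo-8 fluorescence, 5 s baseline then 140 s kinetic read | measure = percent activation vs PEA EC100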
# OX1R antag-1: blocks the human orexin 1 receptor; O43613; OX1R-expressing cells, FRET antagonist read-out; inhibition, % at 6.6 µM; hit rate 1.8% among 330,000; AID 485270; in the data active = inhibition mostly above about 38%, no sharp cut-off; inactive = mostly below about 40%;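 note: 0% = agonist challenge alone and 100% = reference antagonist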
# Target sequence (O43613 whole entry, looked up): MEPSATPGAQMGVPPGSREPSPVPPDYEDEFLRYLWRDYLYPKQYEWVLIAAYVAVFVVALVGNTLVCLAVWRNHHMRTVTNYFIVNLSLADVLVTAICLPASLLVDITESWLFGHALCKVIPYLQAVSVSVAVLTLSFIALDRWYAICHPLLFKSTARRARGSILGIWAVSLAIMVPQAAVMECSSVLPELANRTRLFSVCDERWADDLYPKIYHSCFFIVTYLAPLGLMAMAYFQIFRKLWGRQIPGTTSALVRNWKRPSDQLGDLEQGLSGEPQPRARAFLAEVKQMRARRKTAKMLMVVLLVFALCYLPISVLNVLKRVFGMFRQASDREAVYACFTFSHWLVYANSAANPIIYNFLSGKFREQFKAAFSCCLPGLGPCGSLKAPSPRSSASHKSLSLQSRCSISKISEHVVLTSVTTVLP
# TAAR1 antag: human TAAR1 antagonism; CHO RD-HGA16 TAAR1, Fluo-8 calcium fluorescence, antagonist; inhibition, % at 3 µM; hit rate 1.5% among 360,000;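 active = inhibition above a per-plate cutoff, the mean inhibition of test compounds on that plate plus 3 SD, cut at about 49% in these data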;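 note: 0% = DMSO plus EC80 beta-PEA response and 100% = DMSO alone without agonist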
#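 Assay system: RD-HGA16 CHO cells with stable hTAAR1 and Gα16 / Reagent: EC80 β-phenethylamine stimulus / Doses: 3 µM, single point / Timing: dye loading 75 min at 37 °C, then 30 min room temperature / Measured by: Fluo-8 intracellular calcium dye fluorescence, real-time kinetic reads / Controls: vehicle wells and EC80 agonist wells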
# OX1R antag-2: blocks the human orexin 1 receptor. O43613. CHO/OX1R cells, Fluo-8 calcium fluorescence, orexin A. inhibition, % at 5 µM. hit rate 0.43% among 330,000;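 active = inhibition above its plate's threshold, mean inhibition of all tested compounds on the plate plus 3 SD, cut at about 37% in these data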;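 note: 0% = orexin A challenge wells and 100% = SB-334867-A antagonist wells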
# An asterisk follows results filed as active; nt = no result given.
SMILES,CHO parental Ca,GPR7 antag,TAAR1 agonist,OX1R antag-1,TAAR1 antag,OX1R antag-2
CCOc1ccc(-c2c(C(=O)N/N=C(\C)c3ccccc3OC)nnn2-c2nonc2N)cc1,-1.5,-3.5,4.7,10.7,-18.9,-2.8
Cc1cccc(C)c1NC(=O)C1(C)CSCC(=O)N1CCc1ccccc1F (stereo unspecified),nt,nt,2.7,nt,3.9,nt
Cc1ccc(C(=O)O)cc1NC(=O)C1CCCN1S(=O)(=O)c1cccc2nsnc12 (stereo unspecified),3.3,-11.5,1.4,51.5*,0.8,-11.6
Cc1ccc(SC(C)C(=O)NCCC2=CCCCC2)cc1 (stereo unspecified),-6.2,-1.6,-0.3,8.0,-33.4,-20.3
O=C(C(=O)N(Cc1ccccc1)Cc1ccccc1)c1c(-c2ccccc2)[nH]c2ccccc12,nt,nt,12.2,nt,74.9*,nt
COc1ccc(CCNC(=O)CN2C(=O)NC(c3ccccc3)(c3ccccc3)C2=O)cc1,-15.6,nt,8.9,36.4*,21.7,23.6
O=C(CN1C(=O)CSc2ccc(S(=O)(=O)N3CCOCC3)cc21)NCc1ccc(Cl)cc1,-3.5,-12.2,-0.2,48.3*,-3.3,3.4
O=C(/C=C/c1ccc(Cl)c([N+](=O)[O-])c1)Nc1ccc(NC(=O)c2ccco2)cc1,nt,-10.0,5.0,nt,12.3,nt
Cc1ccc(Nc2nc(NCc3ccccc3)nc3ccsc23)c(C)c1,nt,nt,29.4,nt,88.5*,nt
COc1ccc(CCNC(=O)CCS(=O)(=O)c2cccc3nsnc23)cc1OC,-15.9,-9.9,1.3,76.7*,-0.1,-18.5
Cc1ccsc1C(=O)OCC(=O)NCc1cccs1,nt,nt,1.1,nt,-10.1,nt
Cc1ccc(S(=O)(=O)N2[C@@H](c3ccc(Br)cc3)C(C(=O)O)=CC[C@H]2c2ccc(C(C)C)cc2)cc1,74.7*,nt,0.2,19.8,3.0,54.2*
CC(=O)Nc1cccc(NC(=O)c2cc(-c3ccccn3)nc3ccc(Cl)cc23)c1,-18.5,-8.0,9.2,10.8,65.1*,-16.7
COCOCCn1cc(CN2CCS(=O)(=O)N(Cc3ccc(-c4ccc(Cl)c(Cl)c4)cc3)C(C)C2=O)nn1 (stereo unspecified),nt,nt,16.9,nt,59.1*,nt
Cc1ccccc1CC1CCN(CCCNC(=O)Nc2ccccc2)CC1,nt,-4.9,3.3,nt,1.9,nt
Cc1cc(C)n2c(NC3CCCCC3)c(CC(C)C)nc2n1,nt,nt,1.3,nt,-5.9,nt
COc1ccc(N2CCN(C(=O)CSc3nnc(C)c(=O)[nH]3)CC2)cc1,36.7*,-20.9,4.0,-2.2,-13.0,-4.7
Cc1cc(N2CCCC2)ccc1/C=C1\NC(=S)N(C)C1=O,40.9*,-10.8,51.4*,31.1,32.3,47.9*
CCOC(=O)c1cc2c(=O)n3ccccc3nc2n(C(C)C)c1=NC(=O)c1ccco1,-8.2,-7.5,4.7,28.9,3.0,-23.6
CC(=O)N1CCN(c2ccc(N3CCN(C(C)=O)[C@@H](C)C3)c(C)c2)[C@@H](C)C1,nt,nt,0.2,nt,4.0,nt
CC(C)CC(N)c1csc(Nc2ccc(C(=O)N(C)Cc3ccccc3)cn2)n1 (stereo unspecified),nt,nt,12.9,nt,1.6,nt
COc1ccc(CN(C(=O)c2snc(C(N)=O)c2N)C(C)C(=O)NCc2ccc(F)cc2)cc1 (stereo unspecified),6.1,-3.8,14.3,37.3,19.5,-8.9
O=C(Cn1cc([N+](=O)[O-])nc1[N+](=O)[O-])N1CCN(c2ccccc2)CC1,9.4,-7.2,1.2,48.5*,11.4,-7.0
COc1ccccc1CCn1cnc(-c2ccc(OC)c(OC)c2)c1C(C)C,nt,nt,42.0*,nt,25.8,nt
COc1ccc(Cc2nc3ccc(C(=O)N(C)CCCN4CCOCC4)cc3o2)cc1,-13.0,3.8,0.5,6.0,-12.4,-16.9
SMILES,CHO parental Ca,GPR7 antag,TAAR1 agonist,OX1R antag-1,TAAR1 antag,OX1R antag-2
O=C(Nc1cc(S(=O)(=O)N2CCOCC2)ccc1N1CCCCC1)c1cc(-c2ccccn2)nc2ccccc12,-17.2,-4.5,9.7,11.1,37.1,-32.2
CCOC(=O)C1CCCN(C(=O)c2cc3nc(-c4cccc(OC)c4)cc(C(F)(F)F)n3n2)C1 (stereo unspecified),-7.7,-15.9,6.0,21.1,62.9*,-18.2
CC(C)OC(=O)CSc1nnc(-c2ccc([N+](=O)[O-])cc2)o1,-8.7,-15.7,4.9,64.5*,-2.1,-16.3
COc1ccccc1CNn1c(-c2cccc(C)c2)nc2ccccc2c1=O,-36.1,-18.1,11.3,51.1*,43.1,18.0
O=C(O)c1cccc(CSc2nc(-c3ccc(Cl)cc3)cc(C(F)(F)F)n2)c1,11.7,-8.5,5.4,21.0,53.7*,35.4
Cc1ccc(C(=O)OCC(=O)N(Cc2ccccc2)C(C)C)cc1C,-26.2,nt,3.4,35.6*,-2.5,9.2
CCN(CC)c1ccc(/C=N/NC(=O)c2cccc(S(=O)(=O)Nc3ccccc3OC)c2)cc1,-7.2,-12.1,5.3,45.3,2.5,-11.1
O=[N+]([O-])c1ccc2nc(/C=C/c3ccc(Cl)cc3)[nH]c2c1,29.4*,13.2,3.8,76.6*,53.0*,13.0
CCN(CC)c1ccc(C(=O)N/N=C/c2ccccc2OC(F)F)cc1,-25.4,-1.5,-1.6,74.3*,26.8,14.4
COc1ccc2c(c1)CCc1c(C(=O)Nc3ccc(OC)c(OC)c3)noc1-2,-6.4,-4.9,10.1,3.1,51.3*,-15.1
Cc1cccc(C(=O)NC2CCN(S(=O)(=O)c3ccc(F)cc3)CC2)c1,41.2*,17.1,-0.4,10.0,-3.5,16.1
C#CCNC(=O)C[C@H]1C[C@@]2(C(=O)OC)C(=C[C@H](COCc3ccccc3)O[C@@H]2C)N(CCC2=CCCCC2)C1=O,nt,nt,-0.8,nt,-5.3,nt
CCc1ccc(OCCSc2nc3ccccc3n2CCC(=O)O)cc1,-7.1,-12.2,3.9,31.7,-7.4,3.7
CC(=O)c1ccc(OCC(=O)c2cc(C)n(-c3ccc4c(c3)OCO4)c2C)cc1,52.6*,-7.5,4.2,32.1,9.9,19.1
CCOC(=O)C1(C)CCCN(C(=O)c2ccc(OC)c(OC)c2)C1 (stereo unspecified),nt,nt,3.8,nt,-13.9,nt
Clc1ccccc1OCCNc1nc(NCC2CC2)nc2ccsc12,nt,nt,8.6,nt,49.3*,nt
CN1c2ccsc2/C(=N/Nc2ccc(F)cc2)CS1(=O)=O,-0.9,17.5,43.6*,14.8,29.4,-18.0
Cc1cccc(NC(=O)c2ccc(Cl)c(S(=O)(=O)N3CCc4ccccc43)c2)n1,-13.7,nt,2.2,34.5*,15.7,27.2
O=C(C(=O)N1CCN(S(=O)(=O)c2ccc(Cl)cc2)CC1)c1cccc(C(F)(F)F)c1,nt,nt,-0.1,nt,-12.3,nt
COc1ccc(CN2C(=O)CN(S(C)(=O)=O)CC2(C)C(=O)NC(C)C)cc1OC (stereo unspecified),nt,nt,9.4,nt,-8.7,nt
COC(=O)CCN1CCSCCS1(=O)=O,nt,nt,1.2,nt,-11.7,nt
